Our source for the EC50, Activity and IC50 values is ChEMBL document CHEMBL1800059, “Spiroindane based amides as potent and selective MC4R agonists for the treatment of obesity” (Bioorg Med Chem Lett, 2010).

In assay [1] the target is T1, Melanocortin receptor 4 (Homo sapiens, UniProt P32245). The experiment in a line: Agonist activity at human MC4R expressed in CHO cells assessed as increase of alpha-MSH-stimulated cAMP release pretreated for 10 mins before alpha-MSH challenge measured after 40 mins. The format is functional, cell-based. The method, boiled down:
(§1)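 Each value is the mean of at least three repeat measurements. Functional read-outs give EC50 with % maximal activation.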

A short description of assay [2]: Agonist activity at human MC1bR expressed in CHO cells assessed as increase of alpha-MSH-stimulated cAMP release pretreated for 10 mins before alpha-MSH challenge measured after 40 mins relative to alpha-MSH. Format: functional. The gist of the method: as §1
Assay [3] is described as follows: Agonist activity at human MC1bR expressed in CHO cells assessed as increase of alpha-MSH-stimulated cAMP release pretreated for 10 mins before alpha-MSH challenge measured after 40 mins. The format is functional, cell-based. The method, boiled down:
as §1

The target of assay [4] is T1, Melanocortin receptor 4. The experiment in a line: Displacement of [125I]-NDP-R-MSH from human MC4R expressed in CHO cells after 1.5 hrs by scintillation counting. Format: cell-based. The gist of the method: as §1
Background: Displacement assays read how much labelled ligand stays bound in the presence of the test substance.

The target in assay [5] is T1, Melanocortin receptor 4. The experiment in a line: Agonist activity at human MC4R expressed in CHO cells assessed as increase of alpha-MSH-stimulated cAMP release pretreated for 10 mins before alpha-MSH challenge measured after 40 mins relative to alpha-MSH. The format is functional, cell-based. The gist of the method: as §1

As a reminder, the EC50 is the concentration at which the effect is half-maximal. The IC50 is the concentration that inhibits the measured activity by half. Low readings indicate inhibition by little substance, high ones a need for much substance.

The structures appear in SMILES notation.

T1 sequence (P32245 whole entry): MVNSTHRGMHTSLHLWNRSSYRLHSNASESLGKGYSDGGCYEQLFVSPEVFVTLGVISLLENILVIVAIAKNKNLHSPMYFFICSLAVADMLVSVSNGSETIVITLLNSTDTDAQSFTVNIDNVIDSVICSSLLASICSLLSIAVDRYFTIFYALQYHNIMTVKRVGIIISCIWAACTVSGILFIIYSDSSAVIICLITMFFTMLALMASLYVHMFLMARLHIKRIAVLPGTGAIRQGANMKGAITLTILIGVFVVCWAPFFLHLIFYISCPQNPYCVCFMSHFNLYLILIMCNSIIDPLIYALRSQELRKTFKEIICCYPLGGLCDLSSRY

In the case of `Cc1cc2c(cc1Cl)C1(CCN(C(=O)[C@@H]3CN(C(C)(C)C)C[C@H]3c3ccc(F)cc3F)CC1)C[C@@H]2C(C)(C)C(=O)N1C[C@@H]2C[C@H]1CO2`, the EC50 came to 0.76 nM on Melanocortin receptor 4 [1] and 69 nM in assay [3]. The Activity in assay [2] stood at 72%; on Melanocortin receptor 4 [5] it was 96%. Moreover, the half-inhibitory concentration (IC50) at Melanocortin receptor 4 [4] was found to be 1.6 nM.
On to `Cc1cc2c(cc1Cl)C1(CCN(C(=O)[C@@H]3CN(C(C)(C)C)C[C@H]3c3ccc(F)cc3F)CC1)C[C@@H]2C(C)(C)C(=O)N1CCC(F)(F)C1`, for which the EC50 on Melanocortin receptor 4 [1] turned out to be 3.8 nM; in assay [3], 285 nM. For the same compound, the Activity came to 54% in assay [2] and 96% on Melanocortin receptor 4 [5]. Further, the IC50 on Melanocortin receptor 4 [4] was found to be 2 nM.
As to `Cc1cc2c(cc1Cl)C1(CCN(C(=O)[C@@H]3CN(C(C)(C)C)C[C@H]3c3ccc(F)cc3F)CC1)C[C@@H]2C(C)(C)C(=O)NC(C)(C)CO`, the EC50 stood at 1.9 nM on Melanocortin receptor 4 [1] and 218 nM in assay [3]. Also, the Activity is 53% in assay [2] and 89% on Melanocortin receptor 4 [5]. This compound also came in with an IC50 on Melanocortin receptor 4 [4] of 3.9 nM.
Taken in the same sequence, the figures for `CC(=O)N(C)C(C)(C)[C@H]1CC2(CCN(C(=O)[C@@H]3CN(C(C)(C)C)C[C@H]3c3ccc(F)cc3F)CC2)c2cc(Cl)c(C)cc21` were 4.3 nM, 270 nM, 41%, 83% and 2.5 nM.
Taken in the same sequence, the figures for `Cc1cc2c(cc1Cl)C1(CCN(C(=O)[C@@H]3CN(C(C)(C)C)C[C@H]3c3ccc(F)cc3F)CC1)C[C@@H]2C(C)(C)C(=O)NC1CC1` were 0.8 nM, 243 nM, 50%, 95% and 2.2 nM.
`Cc1cc2c(cc1Cl)C1(CCN(C(=O)[C@@H]3CN(C(C)(C)C)C[C@H]3c3ccc(F)cc3F)CC1)C[C@@H]2C(C)(C)C(=O)N1CCC1`: the EC50 at Melanocortin receptor 4 [1] stood at 0.59 nM; in assay [3], 238 nM. Moreover, the Activity was found to be 72% in assay [2] and 88% at Melanocortin receptor 4 [5]. In addition, on Melanocortin receptor 4 [4], the IC50 was 1.1 nM.
For `Cc1cc2c(cc1Cl)C1(CCN(C(=O)[C@@H]3CN(C(C)(C)C)C[C@H]3c3ccc(F)cc3F)CC1)C[C@@H]2C(C)(C)C(=O)NCC(F)(F)F`, in that order: 4.2 nM, 838 nM, 30%, 89% and 5.4 nM.
Taken in the same sequence, the figures for `CC(=O)NC(C)(C)[C@H]1CC2(CCN(C(=O)[C@@H]3CN(C(C)(C)C)C[C@H]3c3ccc(F)cc3F)CC2)c2cc(Cl)c(C)cc21` were 3.3 nM, 260 nM, 43%, 90% and 4.5 nM.
Taken in the same sequence, the figures for `Cc1cc2c(cc1Cl)C1(CCN(C(=O)[C@@H]3CN(C(C)(C)C)C[C@H]3c3ccc(F)cc3F)CC1)C[C@@H]2C(C)(C)C(=O)NCc1ccccc1` were 42 nM, 935 nM, 29%, 79% and 12 nM.
As for `CO[C@@H]1CCN(C(=O)C(C)(C)[C@H]2CC3(CCN(C(=O)[C@@H]4CN(C(C)(C)C)C[C@H]4c4ccc(F)cc4F)CC3)c3cc(Cl)c(C)cc32)C1`, the EC50 on Melanocortin receptor 4 [1] turned out to be 0.69 nM; in assay [3] it was 103 nM. For the same compound, the Activity was 67% in assay [2] and 111% at Melanocortin receptor 4 [5]. Besides, on Melanocortin receptor 4 [4], the half-inhibitory concentration (IC50) is 1.4 nM.
For `Cc1cc2c(cc1Cl)C1(CCN(C(=O)[C@@H]3CN(C(C)(C)C)C[C@H]3c3ccc(F)cc3F)CC1)C[C@@H]2C(C)(C)C(=O)NCC(C)C`, in that order: 27 nM, 2050 nM, 45%, 92% and 6.6 nM.
For `Cc1cc2c(cc1Cl)C1(CCN(C(=O)[C@@H]3CN(C(C)(C)C)C[C@H]3c3ccc(F)cc3F)CC1)C[C@@H]2C(C)(C)C(=O)N1CCOCC1`, in that order: 0.38 nM, 84 nM, 66%, 94% and 0.85 nM.
Taken in the same sequence, the figures for `CNC(=O)C(C)(C)[C@@H]1CC2(CCN(C(=O)[C@@H]3CN(C(C)(C)C)C[C@H]3c3ccc(F)cc3F)CC2)c2cc(Cl)c(C)cc21` were 12 nM, 1380 nM, 38%, 86% and 47 nM.
As to `Cc1cc2c(cc1Cl)C1(CCN(C(=O)[C@@H]3CN(C(C)(C)C)C[C@H]3c3ccc(F)cc3F)CC1)C[C@@H]2C(C)(C)C(=O)NCCF`, the half-maximal effective concentration (EC50) on Melanocortin receptor 4 [1] is 1.1 nM; in assay [3] it was 260 nM. In addition, the values for the Activity (in assay [2]; on Melanocortin receptor 4 [5]) were 48% and 84%, respectively. This compound also gave a half-maximal inhibitory concentration (IC50) at Melanocortin receptor 4 [4] of 2.6 nM.
For `Cc1cc2c(cc1Cl)C1(CCN(C(=O)[C@@H]3CN(C(C)(C)C)C[C@H]3c3ccc(F)cc3F)CC1)C[C@@H]2C(C)(C)C(=O)NC1CCOCC1`, in that order: 2.3 nM, 260 nM, 74%, 92% and 2.5 nM.
In the case of `CCNC(=O)C(C)(C)[C@@H]1CC2(CCN(C(=O)[C@@H]3CN(C(C)(C)C)C[C@H]3c3ccc(F)cc3F)CC2)c2cc(Cl)c(C)cc21`, the EC50 turned out to be 32 nM at Melanocortin receptor 4 [1] and 1420 nM in assay [3]. Moreover, the Activity worked out at 26% in assay [2] and 96% on Melanocortin receptor 4 [5]. Besides, the IC50 at Melanocortin receptor 4 [4] was found to be 53 nM.
For `Cc1cc2c(cc1Cl)C1(CCN(C(=O)[C@@H]3CN(C(C)(C)C)C[C@H]3c3ccc(F)cc3F)CC1)C[C@@H]2C(C)(C)C(=O)N1CC[C@H](F)C1`, in that order: 0.98 nM, 203 nM, 68%, 106% and 1.4 nM.
For `CCNC(=O)C(C)(C)[C@H]1CC2(CCN(C(=O)[C@@H]3CN(C(C)(C)C)C[C@H]3c3ccc(F)cc3F)CC2)c2cc(Cl)c(C)cc21`, in that order: 1.4 nM, 295 nM, 50%, 100% and 3.1 nM.
Taken in the same sequence, the figures for `Cc1cc2c(cc1Cl)C1(CCN(C(=O)[C@@H]3CN(C(C)(C)C)C[C@H]3c3ccc(F)cc3F)CC1)C[C@@H]2C(C)(C)C(=O)N1CC[C@H](O)C1` were 0.37 nM, 29 nM, 93%, 88% and 0.89 nM.
Regarding `Cc1cc2c(cc1Cl)C1(CCN(C(=O)[C@@H]3CN(C(C)(C)C)C[C@H]3c3ccc(F)cc3F)CC1)C[C@@H]2C(C)(C)C(=O)N1CC[C@@H](O)C1`, the EC50 at Melanocortin receptor 4 [1] amounted to 0.25 nM; in assay [3], 33 nM. Also, the Activity came to 71% in assay [2] and 98% on Melanocortin receptor 4 [5]. The compound also showed a concentration for half-maximal inhibition (IC50) at Melanocortin receptor 4 [4] of 0.53 nM.
For `CO[C@H]1CCN(C(=O)C(C)(C)[C@H]2CC3(CCN(C(=O)[C@@H]4CN(C(C)(C)C)C[C@H]4c4ccc(F)cc4F)CC3)c3cc(Cl)c(C)cc32)C1`, in that order: 1.2 nM, 102 nM, 71%, 112% and 2.3 nM.
`Cc1cc2c(cc1Cl)C1(CCN(C(=O)[C@@H]3CN(C(C)(C)C)C[C@H]3c3ccc(F)cc3F)CC1)C[C@@H]2C(C)(C)C(=O)NC(C)(C)C`: the EC50 on Melanocortin receptor 4 [1] is 9.9 nM; in assay [3] it was 1030 nM. The Activity in assay [2] was 47%; at Melanocortin receptor 4 [5], 76%. This compound had an IC50 on Melanocortin receptor 4 [4] of 12 nM.
Turning to `Cc1cc2c(cc1Cl)C1(CCN(C(=O)[C@@H]3CN(C(C)(C)C)C[C@H]3c3ccc(F)cc3F)CC1)C[C@@H]2C(C)(C)C(=O)NCCO`, the EC50 is 1.3 nM at Melanocortin receptor 4 [1] and 83 nM in assay [3]. The results for the Activity (in assay [2]; at Melanocortin receptor 4 [5]) were 56% and 100%, respectively. Moreover, the IC50 on Melanocortin receptor 4 [4] was 2.6 nM.
For the compound `Cc1cc2c(cc1Cl)C1(CCN(C(=O)[C@@H]3CN(C(C)(C)C)C[C@H]3c3ccc(F)cc3F)CC1)C[C@H]2C(C)(C)C(=O)N(C)C`, the values for the EC50 (at Melanocortin receptor 4 [1]; in assay [3]) were 53 nM and 5000 nM, respectively. For the same compound, the Activity in assay [2] worked out at 17%; on Melanocortin receptor 4 [5], 80%. The half-inhibitory concentration (IC50) on Melanocortin receptor 4 [4] came to 59 nM.
For `Cc1cc2c(cc1Cl)C1(CCN(C(=O)[C@@H]3CN(C(C)(C)C)C[C@H]3c3ccc(F)cc3F)CC1)C[C@@H]2C(C)(C)C(=O)N1CC[C@@H](F)C1`, the EC50 at Melanocortin receptor 4 [1] was 1.1 nM; in assay [3], 122 nM. Moreover, the Activity in assay [2] is 69%; at Melanocortin receptor 4 [5] it was 87%. Also, the IC50 on Melanocortin receptor 4 [4] turned out to be 1.6 nM.
For `CNC(=O)C(C)(C)[C@H]1CC2(CCN(C(=O)[C@@H]3CN(C(C)(C)C)C[C@H]3c3ccc(F)cc3F)CC2)c2cc(Cl)c(C)cc21`, in that order: 0.91 nM, 323 nM, 60%, 94% and 2.6 nM.
For `Cc1cc2c(cc1Cl)C1(CCN(C(=O)[C@@H]3CN(C(C)(C)C)C[C@H]3c3ccc(F)cc3F)CC1)C[C@@H]2C(C)(C)C(=O)N1CCCC1`, in that order: 1 nM, 223 nM, 60%, 73% and 1.8 nM.
`Cc1cc2c(cc1Cl)C1(CCN(C(=O)[C@@H]3CN(C(C)(C)C)C[C@H]3c3ccc(F)cc3F)CC1)C[C@H]2C(C)(C)C(=O)NCC(F)(F)F`: the EC50 at Melanocortin receptor 4 [1] was found to be 307 nM. The Activity in assay [2] worked out at 5%; at Melanocortin receptor 4 [5], 78%. In addition, at Melanocortin receptor 4 [4], the IC50 was found to be 93 nM.
